Mot1-301 SUMO: inhibitors of SUMOylation pathway: yeast Mot1-301 growth rescue. S. cerevisiae Mot1-301 growth rescue, ATP luminescence, 38.5C; percent above DMSO median, 100 means doubled. growth rescue, % at 18.8 µM. 1% of 320,000 active. AID 2716;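 active = every valid replicate shows activation above 250% relative to neutral control wells; inactive = the rest, any valid replicate at or below 250%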;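 also: OY570 slx delta 5 strain wells were the positive control but not used for scaling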
Statin myotox sup: protects C2C12 myotubes from simvastatin toxicity; rescue of ATP level, % at 7.49 µM; 0.78% of 330,000 active; ATP luminescence, 48 h; scaled: DMSO 0, geranylgeraniol control 100; AID 602340;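 active = mean ATP rescue above about 67%, or every replicate alone reaching that limit, limit read from the data, passing the limit was not always enough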;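 also: myotubes were challenged with 10 µM simvastatin during compound exposure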
Cneo AK release: Cryptococcus neoformans lysis via adenylate kinase release | C. neoformans lysis, adenylate kinase release luminescence, 4 h; normalised: neutral wells 0, clomiphene wells 100 | lysis activity, % at 15 µM | 0.2% of 360,000 active;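 active = mean lysis activity across replicates of at least 80%, whatever share of replicates individually reach that level; inactive = mean lysis activity below 80%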
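Assay system: Cryptococcus neoformans yeast cells / Dosing: single-point compound dose / Timing: 4 h at 37 °C static, read 1 h later / Measured by: luminescence of released adenylate kinase using an AK detection reagent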
Yeast Mot1 SUMO: inhibits SUMO pathway, affecting Mot1-301 yeast growth. S. cerevisiae Mot1-301 galactose growth, ATP luminescence, 24 h; -100 = growth of slx-deleted rescue strain. 2,300 tested, under 10 active. shares compounds with Mot1-301 SUMO. growth activity, percent, % at 42 µM;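 active = Signal drops as the depositor expects, and the fitted half-maximal dose is no more than ten times the top valid tested dose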;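 also: more negative values mean stronger growth rescue toward the control strain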
Numbers without * were called inactive; · = no result shown; + = active, no number; [ ] = another dose, or the depositor's remark. The list is not random: actives were taken first. Their share in the collection is about 1.5%.

SMILES | Mot1-301 SUMO | Statin myotox sup | Cneo AK release | Yeast Mot1 SUMO
CC(=O)Nc1ccccc1C(=O)C(=O)Nc1ccc(C(=O)NCC2CCCO2)cc1 (configuration not stated) | 916.8* | -0.6 | 1.9 | -0.3
CCOC(=O)c1ccc(CNC(=O)Cn2nnc(-c3ccc(C)cc3)n2)o1 | + | 6.8 | 9.6 | 0.9
CC1CCN(CCCCOc2cccc(C(C)C)c2)CC1 | 408.0* | 2.9 | -2.6 | -1.4
Oc1ccccc1-c1cc(C(F)(F)C(F)F)[nH]n1 | 871.6* | -33.9 | -0.5 | 0.6
CO[C@@H]1CN(C)C(=O)c2ccc(NS(=O)(=O)c3ccc(Cl)cc3)cc2OC[C@H](C)NC[C@@H]1C | · | -3.0 | -0.6 | ·
O=C(COC(=O)COc1ccccc1Cl)Nc1ccccc1OC(F)F | 577.8* | 4.2 | 0.5 | 0.8
CO[C@H](CN(C)Cc1ccc2c(c1)OCO2)[C@H](C)CN(C(=O)c1ccccc1)[C@H](C)CO | · | 5.4 | -0.4 | ·
CS(=O)(=O)c1ccc(Cl)c(C(=O)O)c1 | 607.9* | 20.7 | -2.6 | -0.3
C=CCn1c(NCCc2ccccc2)nc2c1c(=O)n(C)c(=O)n2C | -11.7 | -1.5 | -2.2 | ·
C[C@@H]1CN([C@@H](C)CO)C(=O)c2cc(NC(=O)Nc3ccccc3)ccc2O[C@@H](C)CCCCO[C@H]1CN(C)Cc1ccncc1 | · | · | 1.1 | ·
O=C(Cc1ccccc1)NNC1CC(=O)N(c2ccc(Cl)cc2)C1=O (configuration not stated) | -2.9 | 9.5 | 5.0 | ·
COc1cc(C(O)c2nc3ccccc3n2C(C)C)cc(OC)c1OC (configuration not stated) | -5.9 | -3.3 | -0.8 | ·
CN(C)C(=O)c1ccc(-c2ccc([C@H]3[C@@H](CO)N4CCCCN(C(=O)C5CCC5)C[C@@H]34)cc2)cc1 | · | · | 0.5 | ·
COc1ccccc1-c1ccc2c(c1)[C@H]1[C@H](CCN1S(=O)(=O)c1cccc(F)c1)[C@@H](CO)N2 | · | 17.0 | 15.9 | ·
C#CCOCCOCCOCCNc1nc(N2CCN(C(=O)CCCCCCCCCCNC(=O)Cn3cc(CCCCCN)nn3)CC2)nc(N2CCN(C(=O)CCCCCCCCCCNC(=O)[C@@H]([C@H](C)O)n3cc(C)nn3)CC2)n1 | -18.7 | -9.5 | 5.6 | ·
CC(C)CC#Cc1ccc2c(c1)O[C@H](CN(C)C(=O)c1cccc(F)c1)[C@@H](C)CN([C@H](C)CO)S2(=O)=O | · | -14.1 | -2.9 | ·
CCOCCc1nnc(NC(=O)CCc2ccccc2)s1 | 7.6 | · | · | ·
COc1nc(-c2ccccc2)ccc1-c1noc(-c2ccccc2)n1 | 558.0* | -9.2 | -0.5 | 0.4
COc1cc2nc(CN(C)Cc3ccc(SC)cc3)[nH]c(=O)c2cc1OC | 1.6 | 12.1 | -2.9 | ·
O=C(C1=C[C@@H](c2ccc(Br)cc2)C[C@@H](OCc2ccc(CO)cc2)O1)N1CCCC1 | · | · | 1.8 | ·
CC=Cc1ccc2n(c1=O)C[C@H]1[C@H](CO)[C@@H](C(=O)N[C@@H](C)c3ccccc3)[C@@H]2N1Cc1cccnc1 (mixture of isomers) | · | 2.2 | -11.1 | ·
CC(C(=O)Nc1ccc(S(=O)(=O)N2CCOCC2)cc1)N(c1ccccc1)S(C)(=O)=O (configuration not stated) | -16.8 | 11.6 | 0.2 | ·
CCC(C)N1C(=O)CN(C2CCCCCC2)C(=O)C1c1ccccc1F (configuration not stated) | 422.0* | · | · | -1.0
CC1=Cc2ccccc2C(C#N)N1C(=O)c1ccccc1 (configuration not stated) | -20.5 | -8.0 | -2.7 | ·
CC(=O)N(C)C[C@@H]1Oc2cc(C#Cc3cccc(F)c3)ccc2S(=O)(=O)N([C@@H](C)CO)C[C@H]1C | · | 17.9 | -3.1 | ·
SMILES | Mot1-301 SUMO | Statin myotox sup | Cneo AK release | Yeast Mot1 SUMO
C[C@H]1CCCCO[C@@H](CN(C)Cc2ccc(C(=O)O)cc2)[C@@H](C)CN([C@@H](C)CO)C(=O)c2cc(NS(=O)(=O)c3ccccc3)ccc2O1 | · | -37.9 | 0.6 | ·
Cc1noc(C)c1NC(=O)Nc1ccc2c(c1)CC(=O)N([C@@H](C)CO)C[C@H](C)[C@@H](CN(C)C(=O)Nc1ccccc1)O2 | · | -12.6 | 0.6 | ·
COc1ccc2c(C(=O)CN3CC(C)OC(C)C3)c[nH]c2c1 (configuration not stated) | 389.6* | -1.2 | -2.8 | 0.4
COc1ccc(/C=N/NC2=NS(=O)(=O)c3ccccc32)cc1 | 12.7 | 6.2 | -0.5 | ·
CC(C)C(=O)Nc1ccc(-c2nc3cccnc3o2)cc1 | 665.8* | -12.0 | -3.6 | -1.2
C(=N\Nc1ccc2nncn2n1)/c1ccccn1 | 498.8* | · | 0.6 | 0.2
O=C(O)CSc1nc(C(F)(F)F)cc(=O)n1-c1ccccc1 | 120.4 | 4.8 | -3.4 | ·
O=[N+]([O-])c1cc([N+](=O)[O-])c2cc3ccccc3nc2c1 | 467.7* | 21.4 | -1.6 | -1.3
C[C@H](NC(=O)[C@@H]1[C@@H](CO)[C@@H]2Cn3c(ccc(-c4cccnc4)c3=O)[C@@H]2N1C)c1ccccc1 | · | -3.5 | -0.1 | ·
CCOc1ccccc1Nc1ncnc2ccc(Br)cc12 | 67.7 | · | · | ·
COc1ccc(CN(C)C[C@@H]2Oc3ccc(NS(=O)(=O)c4cccs4)cc3C(=O)N([C@@H](C)CO)C[C@@H]2C)cc1 | · | 16.2 | · | ·
COCC(=O)N(C)C[C@@H]1Oc2ncc(C#C[C@H](C)O)cc2C(=O)N([C@@H](C)CO)C[C@H]1C | · | -0.8 | 16.1 | ·
COc1cc(S(=O)(=O)N2CCOCC2)ccc1NC(=O)COC(=O)/C=C/c1cc(OC)c(OC)c(OC)c1 | 5.8 | · | · | ·
C[C@@H]1CCCCO[C@@H](CN(C)S(C)(=O)=O)[C@H](C)CN([C@@H](C)CO)C(=O)c2cc(NC(=O)c3ccncc3)ccc2O1 | · | -50.8 | 0.1 | ·
COc1ccc(CCN2CC(C(=O)N(C)CC(=O)Nc3cccc(F)c3)CC2=O)cc1OC (configuration not stated) | 451.4* | -0.2 | 2.6 | 0.0
Cc1c(C(=O)NC(=S)Nc2ccccc2N2CCCC2)cccc1[N+](=O)[O-] | 425.5* | · | · | 0.1
COCCn1c(C)cc(C(=O)CN2CCCCC2)c1C | -0.3 | · | · | ·
COc1cccc(-c2cn(CC[C@H]3CC[C@@H](NC(=O)CC4CC4)[C@H](CO)O3)nn2)c1 | · | -1.1 | -0.2 | ·
CCNC(=O)C[C@@H]1CC[C@@H]2[C@@H](COc3ccc(NC(=O)c4cccc(OC)c4)cc3C(=O)N2C)O1 | · | 7.3 | -0.8 | ·
Cc1ccc2nc3c(cc(C(=O)NCCN4CCOCC4)c(=N)n3CCCN3CCOCC3)c(=O)n2c1 | 674.3* | -12.7 | 0.5 | 0.0
CCOC(=O)CNc1c(-c2ccc(O)cc2)nc2ccc(Cl)cn12 | 37.8 | -0.2 | -1.2 | ·
COc1ccccc1NC(=O)NCCc1c[nH]c2ccccc12 | 839.8* | -3.3 | · | -0.8
C[C@H](CO)N1C[C@H](C)[C@H](CN(C)C(=O)Nc2cccc3ccccc23)Oc2ccc(NS(=O)(=O)c3ccc(Cl)cc3)cc2CC1=O | · | 16.4 | 3.9 | ·
O=C1C2C(c3ccccc3)CC=CC2[C@H](c2ccc3ccccc3c2)N1Cc1ccccc1 (some centres not stated) | 507.6* | -5.3 | -2.0 | -0.8
C[C@@H]1CCCCO[C@@H](CN(C)S(=O)(=O)c2ccc(F)cc2)[C@@H](C)CN([C@H](C)CO)C(=O)c2cc(NC(=O)Nc3ccc(C(F)(F)F)cc3)ccc2O1 | · | · | 9.9 | ·

Source: PubChem (Broad Institute)
